According to ChEMBL document CHEMBL6078712, “Triterpenoid phthalimides as selective anti-cancer agents targeting mitochondrial apoptosis” (Eur J Med Chem, 2025):

Tests used:
CCRF-CEM = assay: Cytotoxicity against human CCRF-CEM cells assessed as inhibition of cell growth incubated for 72 hrs by MTS assay; format: functional, cell-based
How it was run: (§1)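 MTS assay on eight human cancer lines and two non-tumour fibroblast lines. IC50 is the concentration that inhibits cell growth by 50 %. SD typically up to 15 % of the mean.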

CEM-DNR = assay: Cytotoxicity against human CEM-DNR cells assessed as inhibition of cell growth incubated for 72 hrs by MTS assay; format: functional, cell-based; how it was run: as §1
HCT-116 = assay: Cytotoxicity against human HCT-116 cells assessed as inhibition of cell growth incubated for 72 hrs by MTS assay; format: functional, cell-based; conditions: HCT-116, 72 h; how it was run: as §1
HCT 116 TP53(-/-) = assay: Cytotoxicity against human HCT116-p53-null cells assessed as inhibition of cell growth incubated for 72 hrs by MTS assay; format: functional, cell-based; how it was run: as §1
K562 = assay: Cytotoxicity against human K562 cells assessed as inhibition of cell growth incubated for 72 hrs by MTS assay; format: functional, cell-based; conditions: K562, 72 h; how it was run: as §1
[1] = Cytotoxicity against human K562-Tax cells assessed as inhibition of cell growth incubated for 72 hrs by MTS assay; format: functional, cell-based; how it was run: as §1
A549 = assay: Cytotoxicity against human A549 cells assessed as inhibition of cell growth incubated for 72 hrs by MTS assay; format: functional, cell-based; conditions: A549, 72 h; how it was run: as §1
U2OS = assay: Cytotoxicity against human U2OS cells assessed as inhibition of cell growth incubated for 72 hrs by MTS assay; format: functional, cell-based; how it was run: as §1
[2] = Cytotoxicity against human BJ cells assessed as inhibition of cell growth incubated for 72 hrs by MTS assay; format: toxicity, cell-based; how it was run: as §1
[3] = Cytotoxicity against human MRC5 cells assessed as inhibition of cell growth incubated for 72 hrs by MTS assay; format: toxicity, cell-based; how it was run: as §1

| Structure (SMILES) | IC50 (CCRF-CEM) | IC50 (CEM-DNR) | IC50 (HCT-116) | IC50 (HCT 116 TP53(-/-)) | IC50 (K562) | IC50 [1] | IC50 (A549) | IC50 (U2OS) | IC50 at 72 h [2] | IC50 at 72 h [3] |
| --- | --- | --- | --- | --- | --- | --- | --- | --- | --- | --- |
| COC(=O)c1ccc([C@@H]2CC[C@]3(C(=O)O)CC[C@]4(C)[C@H](CC[C@@H]5[C@@]6(C)CC[C@H](O)C(C)(C)[C@@H]6CC[C@]54C)[C@@H]23)cc1C(=O)OC | 14.1 µM | 11.5 µM | 16.6 µM | 16.2 µM | 13.8 µM | 11.5 µM | 11.1 µM | 19.6 µM | 31.1 µM | 25.3 µM |
| CC1(C)[C@@H](O)CC[C@]2(C)[C@H]3CC[C@@H]4[C@H]5[C@H](c6ccc7c(c6)C(=O)N(c6ccccc6)C7=O)CC[C@]5(C(=O)O)CC[C@@]4(C)[C@]3(C)CC[C@@H]12 | 7.93 µM | 19.9 µM | 31.1 µM | 37.8 µM | > 50 µM | 14.3 µM | 34.2 µM | 24.9 µM | > 50 µM | 31 µM |
| CC(=O)O[C@H]1CC[C@]2(C)[C@H]3CC[C@@H]4[C@H]5[C@H](c6cc7c(c(-c8ccccc8)c6)C(=O)NC7=O)CC[C@]5(CO)CC[C@@]4(C)[C@]3(C)CC[C@H]2C1(C)C | > 50 µM | > 50 µM | > 50 µM | > 50 µM | > 50 µM | > 50 µM | > 50 µM | > 50 µM | > 50 µM | > 50 µM |
